Assay results taken from ChEMBL document CHEMBL4316620, “Dihydropyrrolones as bacterial quorum sensing inhibitors” (Bioorg Med Chem Lett, 2019).
The source made the active and inactive calls. No cut-off for these calls is given here.

What was measured:
[1] = Inhibition of quorum sensing system in Pseudomonas aeruginosa MH602 PlasB::gfp at 250 uM incubated for 15 hrs by GFP reporter gene assay
Outline: (§1)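 Reporter strain P. aeruginosa PlasB::gfp (PAMH602) makes its own AHL; lasB promoter drives GFP-ASV. Cultures incubated with compound over 250–31.25 µM at 37 °C for 15 h, then GFP fluorescence read at 535 nm. QSI expressed as % relative to untreated PAMH602 negative control. Furanone positive control.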

[2] = Inhibition of quorum sensing system in Pseudomonas aeruginosa MH602 PlasB::gfp at 125 uM incubated for 15 hrs by GFP reporter gene assay; outline: as §1
[3] = Inhibition of quorum sensing system in Pseudomonas aeruginosa MH602 PlasB::gfp at 62.5 uM incubated for 15 hrs by GFP reporter gene assay; outline: as §1
[4] = Inhibition of quorum sensing system in Pseudomonas aeruginosa MH602 PlasB::gfp at 31.25 uM incubated for 15 hrs by GFP reporter gene assay; outline: as §1
Pseudomonas aeruginosa [5] = experiment: Toxicity in Pseudomonas aeruginosa MH602 PlasB::gfp assessed as inhibition of bacterial growth at 250 uM incubated for 15 hrs by spectrophotometry; format: organism-based; details: MH602, 15 h, read-out: GI
Pseudomonas aeruginosa [6] = experiment: Toxicity in Pseudomonas aeruginosa MH602 PlasB::gfp assessed as inhibition of bacterial growth at 125 uM incubated for 15 hrs by spectrophotometry; format: organism-based; details: MH602, 15 h, read-out: GI
Pseudomonas aeruginosa [7] = experiment: Toxicity in Pseudomonas aeruginosa MH602 PlasB::gfp assessed as inhibition of bacterial growth at 62.5 uM incubated for 15 hrs by spectrophotometry; format: organism-based; details: MH602, 15 h, read-out: GI
Pseudomonas aeruginosa [8] = experiment: Toxicity in Pseudomonas aeruginosa MH602 PlasB::gfp assessed as inhibition of bacterial growth at 31.25 uM incubated for 15 hrs by spectrophotometry; format: organism-based; details: MH602, 15 h, read-out: GI
Pseudomonas aeruginosa [9] = experiment: Inhibition of biofilm formation in Pseudomonas aeruginosa PAO1 at 250 uM incubated for 6 hrs by crystal violet staining based method; format: functional; details: for inhibition at 250 µM: PAO1, 6 h
Outline: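 P. aeruginosa PA01 biofilm. Cultures grown with or without test compound for 6 h. Biofilm biomass quantified by crystal violet staining (OD550). % inhibition calculated relative to DMSO control.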

## C=C1C(c2ccc(Br)cc2)=CC(=O)N1c1ccc(C(F)(F)F)cc1
[1]
  inhibition: 52.8%
[2]
  inhibition: 48.4%
[3]
  inhibition: 45.8%
[4]
  inhibition: 11.2%
Pseudomonas aeruginosa [5]
  inhibition at 250 µM: ≤ 15%
Pseudomonas aeruginosa [6]
  inhibition at 125 µM: ≤ 15%
Pseudomonas aeruginosa [7]
  inhibition at 62.5 µM: ≤ 15%
Pseudomonas aeruginosa [8]
  inhibition at 31.25 µM: ≤ 15%
Pseudomonas aeruginosa [9]
  inhibition at 250 µM: 37.5%

## C=C1C(c2ccc(Br)cc2)=CC(=O)N1c1ccc(Br)cc1
[1]
  inhibition: 54.3%
[2]
  inhibition: 50.5%
[3]
  inhibition: 40.4%
[4]
  inhibition: 8.81%
Pseudomonas aeruginosa [5]
  inhibition at 250 µM: ≤ 15%
Pseudomonas aeruginosa [6]
  inhibition at 125 µM: ≤ 15%
Pseudomonas aeruginosa [7]
  inhibition at 62.5 µM: ≤ 15%
Pseudomonas aeruginosa [8]
  inhibition at 31.25 µM: ≤ 15%
Pseudomonas aeruginosa [9]
  inhibition at 250 µM: 17%

## C=C1C(c2ccc(Br)cc2)=CC(=O)N1c1csc2ccccc12
[1]
  inhibition: 67.4%
[2]
  inhibition: 55.6%
[3]
  inhibition: 42.8%
[4]
  inhibition: 34.1%
Pseudomonas aeruginosa [5]
  inhibition at 250 µM: 15 to 30%
Pseudomonas aeruginosa [6]
  inhibition at 125 µM: ≤ 15%
Pseudomonas aeruginosa [7]
  inhibition at 62.5 µM: ≤ 15%
Pseudomonas aeruginosa [8]
  inhibition at 31.25 µM: ≤ 15%
Pseudomonas aeruginosa [9]
  inhibition at 250 µM: 13.2%

## C=C1C(c2ccccc2F)=CC(=O)N1c1cccc(C)c1
[1]
  inhibition: 59.1%
[2]
  inhibition: 39.7%
[3]
  inhibition: 25.5%
[4]
  inhibition: 25.3%
Pseudomonas aeruginosa [5]
  inhibition at 250 µM: ≤ 15%
Pseudomonas aeruginosa [6]
  inhibition at 125 µM: ≤ 15%
Pseudomonas aeruginosa [7]
  inhibition at 62.5 µM: ≤ 15%
Pseudomonas aeruginosa [8]
  inhibition at 31.25 µM: ≤ 15%
Pseudomonas aeruginosa [9]
  inhibition at 250 µM: 42%

## C=C1NC(=O)C(C)=C1c1ccc(Br)cc1
[1]
  inhibition: 59.6%
[2]
  inhibition: 45.2%
[3]
  inhibition: 38.1%
[4]
  inhibition: 33.7%
Pseudomonas aeruginosa [5]
  inhibition at 250 µM: ≤ 15%
Pseudomonas aeruginosa [6]
  inhibition at 125 µM: ≤ 15%
Pseudomonas aeruginosa [7]
  inhibition at 62.5 µM: ≤ 15%
Pseudomonas aeruginosa [8]
  inhibition at 31.25 µM: ≤ 15%

## C=C1NC(=O)C=C1c1ccccc1Cl
[1]
  inhibition: 72%
[2]
  inhibition: 69.7%
[3]
  inhibition: 58.3%
[4]
  inhibition: 37.8%
Pseudomonas aeruginosa [5]
  inhibition at 250 µM: ≤ 15%
Pseudomonas aeruginosa [6]
  inhibition at 125 µM: ≤ 15%
Pseudomonas aeruginosa [7]
  inhibition at 62.5 µM: ≤ 15%
Pseudomonas aeruginosa [8]
  inhibition at 31.25 µM: ≤ 15%

## C=C1NC(=O)C=C1c1ccc([N+](=O)[O-])cc1
[1]
  inhibition: 80.9%
[2]
  inhibition: 69.9%
[3]
  inhibition: 63.5%
[4]
  inhibition: 51.3%
Pseudomonas aeruginosa [5]
  inhibition at 250 µM: 15 to 30%
Pseudomonas aeruginosa [6]
  inhibition at 125 µM: ≤ 15%
Pseudomonas aeruginosa [7]
  inhibition at 62.5 µM: ≤ 15%
Pseudomonas aeruginosa [8]
  inhibition at 31.25 µM: ≤ 15%
Pseudomonas aeruginosa [9]
  inhibition at 250 µM: 57.2%

## O=C1C=C(c2ccccc2)/C(=C/Br)N1
[1]
  inhibition: 84.8%
[2]
  inhibition: 77.8%
[3]
  inhibition: 66.6%
[4]
  inhibition: 56.8%
Pseudomonas aeruginosa [5]
  inhibition at 250 µM: > 30%
Pseudomonas aeruginosa [6]
  inhibition at 125 µM: > 30%
Pseudomonas aeruginosa [7]
  inhibition at 62.5 µM: 15 to 30%
Pseudomonas aeruginosa [8]
  inhibition at 31.25 µM: ≤ 15%

## C=C1C(c2ccc(Br)cc2)=CC(=O)N1c1ccc(S(C)(=O)=O)cc1
[1]
  inhibition: 58.7%
[2]
  inhibition: 58.1%
[3]
  inhibition: 31.3%
[4]
  inhibition: 11.2%
Pseudomonas aeruginosa [5]
  inhibition at 250 µM: 15 to 30%
Pseudomonas aeruginosa [6]
  inhibition at 125 µM: ≤ 15%
Pseudomonas aeruginosa [7]
  inhibition at 62.5 µM: ≤ 15%
Pseudomonas aeruginosa [8]
  inhibition at 31.25 µM: ≤ 15%
Pseudomonas aeruginosa [9]
  inhibition at 250 µM: 10.3%

## O=C1C=C(c2ccc(Br)cc2)/C(=C/Br)N1
[1]
  inhibition: 82.3%
[2]
  inhibition: 53.9%
[3]
  inhibition: 53.5%
[4]
  inhibition: 38.2%
Pseudomonas aeruginosa [5]
  inhibition at 250 µM: > 30%
Pseudomonas aeruginosa [6]
  inhibition at 125 µM: > 30%
Pseudomonas aeruginosa [7]
  inhibition at 62.5 µM: 15 to 30%
Pseudomonas aeruginosa [8]
  inhibition at 31.25 µM: ≤ 15%

## C=C1C(c2ccc(Br)cc2)=CC(=O)N1c1ccc(C)cc1
[1]
  inhibition: 61.6%
[2]
  inhibition: 52.6%
[3]
  inhibition: 42.7%
[4]
  inhibition: 15.2%
Pseudomonas aeruginosa [5]
  inhibition at 250 µM: 15 to 30%
Pseudomonas aeruginosa [6]
  inhibition at 125 µM: ≤ 15%
Pseudomonas aeruginosa [7]
  inhibition at 62.5 µM: ≤ 15%
Pseudomonas aeruginosa [8]
  inhibition at 31.25 µM: ≤ 15%
Pseudomonas aeruginosa [9]
  inhibition at 250 µM: 16.3%

## O=C1C=C(c2ccc(F)cc2)CN1
[1]
  inhibition: 63%
[2]
  inhibition: 40.2%
[3]
  inhibition: 28.7%
[4]
  inhibition: 27.1%
Pseudomonas aeruginosa [5]
  inhibition at 250 µM: ≤ 15%
Pseudomonas aeruginosa [6]
  inhibition at 125 µM: ≤ 15%
Pseudomonas aeruginosa [7]
  inhibition at 62.5 µM: ≤ 15%
Pseudomonas aeruginosa [8]
  inhibition at 31.25 µM: ≤ 15%
Pseudomonas aeruginosa [9]
  inhibition: inactive

## C=C1C(c2ccccc2F)=CC(=O)N1c1cccc(F)c1
[1]
  inhibition: 61.1%
[2]
  inhibition: 55.2%
[3]
  inhibition: 41.8%
[4]
  inhibition: 24%
Pseudomonas aeruginosa [5]
  inhibition at 250 µM: ≤ 15%
Pseudomonas aeruginosa [6]
  inhibition at 125 µM: ≤ 15%
Pseudomonas aeruginosa [7]
  inhibition at 62.5 µM: ≤ 15%
Pseudomonas aeruginosa [8]
  inhibition at 31.25 µM: ≤ 15%
Pseudomonas aeruginosa [9]
  inhibition at 250 µM: 58.9%

## O=C1C=C(c2ccccc2F)/C(=C/Br)N1
[1]
  inhibition: 86.3%
[2]
  inhibition: 81.3%
[3]
  inhibition: 75%
[4]
  inhibition: 61.5%
Pseudomonas aeruginosa [5]
  inhibition at 250 µM: > 30%
Pseudomonas aeruginosa [6]
  inhibition at 125 µM: > 30%
Pseudomonas aeruginosa [7]
  inhibition at 62.5 µM: 15 to 30%
Pseudomonas aeruginosa [8]
  inhibition at 31.25 µM: ≤ 15%

## C=C1C(c2ccccc2F)=CC(=O)N1c1cccc(Br)c1
[1]
  inhibition: 50.5%
[2]
  inhibition: 43.3%
[3]
  inhibition: 34.7%
[4]
  inhibition: 29.3%
Pseudomonas aeruginosa [5]
  inhibition at 250 µM: ≤ 15%
Pseudomonas aeruginosa [6]
  inhibition at 125 µM: ≤ 15%
Pseudomonas aeruginosa [7]
  inhibition at 62.5 µM: ≤ 15%
Pseudomonas aeruginosa [8]
  inhibition at 31.25 µM: ≤ 15%
Pseudomonas aeruginosa [9]
  inhibition at 250 µM: 40.8%

## C=C1C(c2ccccc2F)=CC(=O)N1CCCC
[1]
  inhibition: 55.3%
[2]
  inhibition: 34.2%
[3]
  inhibition: 33.5%
[4]
  inhibition: 38.2%
Pseudomonas aeruginosa [5]
  inhibition at 250 µM: ≤ 15%
Pseudomonas aeruginosa [6]
  inhibition at 125 µM: ≤ 15%
Pseudomonas aeruginosa [7]
  inhibition at 62.5 µM: ≤ 15%
Pseudomonas aeruginosa [8]
  inhibition at 31.25 µM: ≤ 15%
Pseudomonas aeruginosa [9]
  inhibition at 250 µM: 52.2%

## C=C1NC(=O)C=C1c1ccc(OC)cc1
[1]
  inhibition: 74.4%
[2]
  inhibition: 62.7%
[3]
  inhibition: 44.5%
[4]
  inhibition: 37%
Pseudomonas aeruginosa [5]
  inhibition at 250 µM: 15 to 30%
Pseudomonas aeruginosa [6]
  inhibition at 125 µM: ≤ 15%
Pseudomonas aeruginosa [7]
  inhibition at 62.5 µM: ≤ 15%
Pseudomonas aeruginosa [8]
  inhibition at 31.25 µM: ≤ 15%
Pseudomonas aeruginosa [9]
  inhibition at 250 µM: 38.8%

## C=C1NC(=O)C(C)=C1c1ccc(Cl)cc1
[1]
  inhibition: 47.7%
[2]
  inhibition: 38.2%
[3]
  inhibition: 33.2%
[4]
  inhibition: 23.7%
Pseudomonas aeruginosa [5]
  inhibition at 250 µM: ≤ 15%
Pseudomonas aeruginosa [6]
  inhibition at 125 µM: ≤ 15%
Pseudomonas aeruginosa [7]
  inhibition at 62.5 µM: ≤ 15%
Pseudomonas aeruginosa [8]
  inhibition at 31.25 µM: ≤ 15%

## C=C1NC(=O)C(C)=C1c1ccccc1F
[1]
  inhibition: 54.8%
[2]
  inhibition: 48.8%
[3]
  inhibition: 31.7%
[4]
  inhibition: 28.8%
Pseudomonas aeruginosa [5]
  inhibition at 250 µM: ≤ 15%
Pseudomonas aeruginosa [6]
  inhibition at 125 µM: ≤ 15%
Pseudomonas aeruginosa [7]
  inhibition at 62.5 µM: ≤ 15%
Pseudomonas aeruginosa [8]
  inhibition at 31.25 µM: ≤ 15%

## C=C1C(c2ccccc2F)=CC(=O)N1Cc1ccccc1
[1]
  inhibition: 55.2%
[2]
  inhibition: 52.4%
[3]
  inhibition: 47.5%
[4]
  inhibition: 27%
Pseudomonas aeruginosa [5]
  inhibition at 250 µM: ≤ 15%
Pseudomonas aeruginosa [6]
  inhibition at 125 µM: ≤ 15%
Pseudomonas aeruginosa [7]
  inhibition at 62.5 µM: ≤ 15%
Pseudomonas aeruginosa [8]
  inhibition at 31.25 µM: ≤ 15%

## C=C1NC(=O)C=C1c1ccc(C)cc1
[1]
  inhibition: 80.5%
[2]
  inhibition: 78.7%
[3]
  inhibition: 72.3%
[4]
  inhibition: 36.5%
Pseudomonas aeruginosa [5]
  inhibition at 250 µM: ≤ 15%
Pseudomonas aeruginosa [6]
  inhibition at 125 µM: ≤ 15%
Pseudomonas aeruginosa [7]
  inhibition at 62.5 µM: ≤ 15%
Pseudomonas aeruginosa [8]
  inhibition at 31.25 µM: ≤ 15%

## C=C1NC(=O)C(C)=C1c1cccc(C(F)(F)F)c1
[1]
  inhibition: 47.2%
[2]
  inhibition: 47%
[3]
  inhibition: 33.2%
[4]
  inhibition: 26.3%
Pseudomonas aeruginosa [5]
  inhibition at 250 µM: ≤ 15%
Pseudomonas aeruginosa [6]
  inhibition at 125 µM: ≤ 15%
Pseudomonas aeruginosa [7]
  inhibition at 62.5 µM: ≤ 15%
Pseudomonas aeruginosa [8]
  inhibition at 31.25 µM: ≤ 15%
